Laboratory results published in ChEMBL document CHEMBL1140143, “Combining ligand-based pharmacophore modeling, quantitative structure-activity relationship analysis and in silico screening for the discovery of new potent hormone sensitive lipase inhibitors” (J Med Chem, 2008).

biological target: T1, Hormone-sensitive lipase (Rattus norvegicus, UniProt P15304); experiment: Inhibition of HSL in Wistar rat isolated fat cells by spectrophotometric assay
T1 sequence (P15304 whole entry): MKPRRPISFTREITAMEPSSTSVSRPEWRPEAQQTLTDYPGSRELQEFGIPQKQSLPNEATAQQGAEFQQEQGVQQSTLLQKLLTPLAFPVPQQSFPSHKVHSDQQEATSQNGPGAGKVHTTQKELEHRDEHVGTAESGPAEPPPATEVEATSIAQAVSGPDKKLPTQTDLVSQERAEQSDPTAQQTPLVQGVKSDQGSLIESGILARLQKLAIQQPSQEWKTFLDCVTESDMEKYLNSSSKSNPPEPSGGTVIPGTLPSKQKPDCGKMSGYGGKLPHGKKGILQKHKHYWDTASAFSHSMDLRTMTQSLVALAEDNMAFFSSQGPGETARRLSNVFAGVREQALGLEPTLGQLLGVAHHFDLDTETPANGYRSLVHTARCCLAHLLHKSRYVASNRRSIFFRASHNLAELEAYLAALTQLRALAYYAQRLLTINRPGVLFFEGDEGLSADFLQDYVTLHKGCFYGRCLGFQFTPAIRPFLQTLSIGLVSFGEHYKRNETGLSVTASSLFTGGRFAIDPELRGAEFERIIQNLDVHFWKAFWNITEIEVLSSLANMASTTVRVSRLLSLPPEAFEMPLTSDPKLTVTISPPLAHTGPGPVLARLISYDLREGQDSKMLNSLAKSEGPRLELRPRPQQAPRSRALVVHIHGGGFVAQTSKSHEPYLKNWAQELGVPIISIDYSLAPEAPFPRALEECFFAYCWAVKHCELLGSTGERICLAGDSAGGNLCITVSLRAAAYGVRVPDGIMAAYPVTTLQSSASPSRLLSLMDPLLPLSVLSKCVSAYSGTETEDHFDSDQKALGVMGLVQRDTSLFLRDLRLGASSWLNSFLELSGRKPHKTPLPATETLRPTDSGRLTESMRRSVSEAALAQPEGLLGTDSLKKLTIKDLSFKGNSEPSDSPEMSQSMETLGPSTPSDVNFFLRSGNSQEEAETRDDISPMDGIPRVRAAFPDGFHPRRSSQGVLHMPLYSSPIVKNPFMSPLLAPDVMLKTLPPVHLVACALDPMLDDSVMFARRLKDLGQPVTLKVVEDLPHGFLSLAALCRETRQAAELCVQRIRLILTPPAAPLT

Compound | IC50
O=C(OCc1ccccc1)c1ccccc1 [BENZYL BENZOATE] | 1100 nM
CCSCc1ccccc1OC(=O)NC [ETHIOFENCARB] | 370 nM
COC(=O)c1nnn(CCc2c[nH]c3ccccc23)c1C(=O)OC | 5000 nM
CCCCOc1ccc(Oc2ccc(C(F)(F)F)cc2[N+](=O)[O-])cc1 | 210 nM
COC(=O)c1cc(Oc2ccc(Cl)cc2Cl)ccc1[N+](=O)[O-] [BIFENOX] | 430 nM
COc1cccc(CSC(C(=O)O)c2ccccc2)c1 (stereo not given) | 510 nM
COc1ccc(C(=O)c2ccccc2)c(O)c1 [OXYBENZONE] | 3250 nM
Cc1nnc(C2CCN(C(=O)n3oc(=O)c(C(C)C)c3C)CC2)o1 | > 1000 nM
Cc1ccc(C2CCN(C(=O)n3oc(=O)c(C(C)C)c3C)CC2)cc1 | 37 nM
Cc1c(Sc2ccc(Cl)cc2)c(=O)on1C(=O)N1CCCCC1 | 6 nM
Cc1c(C(C)C)c(=O)on1C(=O)N1CC(C)CC(C)C1 (stereo not given) | 326 nM
Cc1c(CC(C)C)c(=O)on1C(=O)N1CCC(c2ccccc2)CC1 | 10 nM
CCCSc1nc(-c2ccc(Cl)cc2)nn1C(=O)N(C)C | 1.06 nM
Cc1c(CC(C)C)c(=O)on1C(=O)N1CCC(C)CC1 | 3 nM
CSc1nc(-c2ccc(C(F)(F)F)cc2)nn1C(=O)N(C)C | 1.76 nM
CCCCCCSc1nc(-c2ccc(C)cc2)nn1C(=O)N(C)c1ccccc1 | 12.3 nM
CN(C(=O)n1nc(-c2ccc(Cl)cc2)nc1SCC1CC1)c1ccccc1 | 1.09 nM
Cc1c(C(C)C)c(=O)on1C(=O)NC(C)(C)C | > 1000 nM

biological target: T2, Hormone-sensitive lipase (Rattus norvegicus) (UniProt P15304); experiment: Inhibition of HSL in Wistar rat isolated fat cells at 10 uM by spectrophotometric assay
T2 sequence (whole entry): T1 sequence (P15304 whole entry)
Procedure, shortened: (§1)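 HSL extract from male Wistar rat epididymal fat cells (collagenase-isolated, homogenized in Tris-HCl pH 7.0/sucrose, ether-extracted supernatant). Enzyme preincubated with compound 30 min at 37 °C, then p-nitrophenyl butyrate added at 10 µM in phosphate buffer pH 7.25 with dithioerythritol; DMSO ≤1.0%. A400 read at 1, 3, 6 min at 37 °C; residual activity versus no-compound control; mean of ≥3 measurements.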

Compound | inhibition
O=C(OCc1ccccc1)c1ccccc1 [BENZYL BENZOATE] | 66%
CCOC(=O)c1c(C)c2c(n1C)CC/C(=C\N1CCCCC1)C2=O | 10%
COc1ccc2cc([C@H](C)C(=O)O)ccc2c1 | 64%
O=C(NC(Cc1ccccc1)C(=O)O)C(=O)c1c[nH]c2ccc(Cl)cc12 (stereo not given) | 26%
COC1=CC(=O)OC(c2ccco2)C1 (stereo not given) | 12%
O=C(CC(=O)c1ccccc1)c1ccccc1 | 28%
CCSCc1ccccc1OC(=O)NC [ETHIOFENCARB] | 52%
O=C(/C(=N/c1ccccc1)NO)c1ccccc1 | 23%
COC(=O)c1nnn(CCc2c[nH]c3ccccc23)c1C(=O)OC | 52%
COC(=O)Cc1nc2ccc(OC)cc2nc1O | 15%
COc1ccc(Br)c(C(=O)O)c1OS(=O)(=O)c1ccc(C)cc1 | 30%
COC(=O)c1ccc(C)c(NS(=O)(=O)c2ccc3c(c2)c(=O)sn3C)c1 | 24%
COC1=CC(=O)OC(C)(c2ccccc2)C1 (stereo not given) | 24%
CC(C)=NNc1ccnc(SCc2ccccc2)n1 | 2%
Cc1ncc(COCc2ccccc2)c(CO)c1OCc1ccccc1 | 31%
COc1ccc(Cc2ccc3nc(O)cc(C)c3c2)cc1S(=O)(=O)O | 24%
COc1ccc(C(O)c2cc3ccccc3n2S(=O)(=O)c2ccccc2)cc1 (stereo not given) | 29%
O=S(=O)(Oc1ccc(Cl)cc1)c1ccc(Cl)cc1 | 26%
COc1ccc(C(=O)c2ccccc2)c(O)c1 [OXYBENZONE] | 44%
CCC(CCC#N)C(=O)c1ccc(C)o1 (stereo not given) | 14%
COC(=O)C1Oc2ccc(Cl)cc2C1=O (stereo not given) | 3%
COc1cc(CNC(=O)CCCC/C=C/C(C)C)ccc1O | 33%

biological target: T2, Hormone-sensitive lipase (Rattus norvegicus); experiment: Inhibition of HSL in Wistar rat isolated fat cells at 1 uM by spectrophotometric assay; procedure, shortened: as §1

Compound | inhibition
O=c1c(O)c(-c2ccccc2)oc2ccccc12 | 23%
CC1(C)C(C(=O)OC(C#N)c2cccc(Oc3ccccc3)c2)C1(C)C (stereo not given) | 35%
CC(C)C(C(=O)OC(C#N)c1cccc(Oc2ccccc2)c1)c1ccc(Cl)cc1 (stereo not given) | 37%
CCOC(=O)c1nc2ccccc2nc1NCc1ccc(OC)cc1 | 27%
O=C(O)/C(=N\OCc1ccccc1)c1ccccc1 | 21%
CCCCOc1ccc(Oc2ccc(C(F)(F)F)cc2[N+](=O)[O-])cc1 | 64%
CC(C)[C@H](C(=O)O[C@H](C#N)c1cccc(Oc2ccccc2)c1)c1ccc(Cl)cc1 | 33%
COC(=O)c1cc(Oc2ccc(Cl)cc2Cl)ccc1[N+](=O)[O-] [BIFENOX] | 60%
CCOc1ccc([Si](C)(C)CCCc2ccc(F)c(Oc3ccccc3)c2)cc1 | 6%
O=C(/C=C/c1ccccc1)OCCc1ccccc1 | 12%
CC(=O)Oc1cc(OCCCc2ccc(F)cc2)cc2c1-c1ccccc1CC2 | 24%
COc1cccc(CSC(C(=O)O)c2ccccc2)c1 (stereo not given) | 67%
Cc1ccc(S(=O)(=O)Nc2cccc3cc(Cl)ccc23)cc1 | 15%
Cc1ccc(-c2nc(SCc3ccccc3)nc(O)c2CCO)cc1 | 45%
O=C(COC(=O)c1ccccc1)c1ccccc1 | 9%
